In ChEMBL document CHEMBL1141653, “New bis(2-aminoimidazoline) and bisguanidine DNA minor groove binders with potent in vivo antitrypanosomal and antiplasmodial activity” (J Med Chem, 2008):

Assays:
L6 = experiment: Cytotoxicity against rat L6 cells; assay type: cell-based
Plasmodium falciparum = experiment: Antiplasmodial activity against Plasmodium falciparum K1 in [3H]hypoxanthine incorporation assay; assay type: functional, organism-based; settings: K1, 72 h
Outline: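 K1 erythrocytic stages in RPMI 1640 without hypoxanthine with AlbuMax, human A⁺ red cells at 2.5% hematocrit, 0.3% parasitemia. Compounds taken from 10 mg/mL DMSO stock, tested as serial doubling dilutions at 37 °C in 4% CO₂/3% O₂/93% N₂. After 48 h, ³H-hypoxanthine (0.5 µCi) added for 24 h more; incorporation by scintillation counting. IC₅₀ from sigmoidal curves.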

[1] = Selectivity index, ratio of IC50 for rat L6 cells to IC50 for Trypanosoma brucei rhodesiense STIB900; assay type: functional
Outline: (§1)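 Ratio of the IC₅₀ on L-6 rat skeletal myoblasts to the parasite IC₅₀. Cytotoxicity measured in RPMI 1640 with L-glutamine and 10% FBS, serial dilutions 90 to 0.123 µg/mL, duplicate. After 72 h, Alamar blue (resazurin) added for 2 h. Fluorescence read at ex 536 / em 588 nm.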

Ferriprotoporphyrin IX [2] = experiment: Inhibition of ferriprotoporphyrin 9 biomineralization at 1 mg/ml; assay type: functional
Outline: (§2)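 β-Hematin formation: hemin chloride (0.5 mg/mL in DMSO) with 0.5 M sodium acetate pH 4.4 and drug dilutions, 37 °C for 18–24 h. Pellet washed with DMSO, dissolved in 0.1 N NaOH, A405 read. Percent inhibition relative to solvent control. IC₅₀ derived, or percent inhibition at 1 mg/mL (highest concentration) given when no IC₅₀.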

[3] = Binding affinity for DNA assessed as thermal melting temperature
Outline: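 Thermal melting of poly(dA)·poly(dT): DNA at 40 µM base with compound at 12 µM (ratio 0.3) in MES 0.01 M / EDTA 0.001 M buffer, pH 6.25. A260 followed from 20 to 95 °C at 0.5 °C/min. Value is ΔTm.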

[4] = Selectivity index, ratio of IC50 for rat L6 cells to IC50 for Plasmodium falciparum K1; assay type: functional; outline: as §1
[5] = test system: Trypanosoma brucei rhodesiense; experiment: Antitrypanosomal activity against Trypanosoma brucei rhodesiense STIB900; assay type: functional, organism-based
Outline: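 Bloodstream forms (10⁴ per well) in MEM with 15% heat-inactivated horse serum, 25 mM HEPES, 2-mercaptoethanol, hypoxanthine. 3-fold serial dilutions from 90 to 0.123 µg/mL, in duplicate. Incubation 72 h at 37 °C, 5% CO₂. Resazurin then added for 2–4 h more. Fluorescence read at ex 536 / em 588 nm.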

Ferriprotoporphyrin IX [6] = experiment: Inhibition of ferriprotoporphyrin 9 biomineralization; assay type: functional; outline: as §2

IC50 (Plasmodium falciparum) [µM] | ΔTm [3] [°C] | IC50 [5] [µM] | IC50 (Ferriprotoporphyrin IX [6]) [µM] | Compound | IC50 (L6) [µM] | Ratio IC50 [1] | inhibition (Ferriprotoporphyrin IX [2]) [%] | Ratio IC50 [4]
0.032 | 15 | 0.161 | – | N=C(N)Nc1ccc(Cc2ccc(NC(=N)N)cc2)cc1 | 2.8 | 17 | 0 | 88
0.444 | 12.8 | 4.3 | – | N=C(N)Nc1ccc(S(=O)(=O)c2ccc(NC(=N)N)cc2)cc1 | > 222 | >51 | – | >500
0.129 | – | 2.05 | 117 | O=C(c1ccc(NC2=NCCN2)cc1)c1ccc(NC2=NCCN2)cc1 | > 214 | – | – | >1658
8.7 | – | 1.3 | – | N=C(N)Nc1ccc(NC(=S)Nc2ccccc2)cc1 | > 225 | – | – | –
0.549 | – | 1.2 | – | c1ccc(Nc2ccc(NC3=NCCN3)cc2)cc1 | 90.7 | – | – | –
0.077 | – | 0.47 | – | CC(C)(C)OC(=O)/N=C(/NC(=O)OC(C)(C)C)Nc1ccc(Nc2ccc(N/C(=N\C(=O)OC(C)(C)C)NC(=O)OC(C)(C)C)cc2)cc1 | 3.7 | – | 45 | 48
> 23 | – | 155 | – | CC(=O)c1ccc(NC(=N)N)cc1 | > 421 | – | – | –
12.2 | – | 39.9 | – | Cc1ccc(NC(=N)N)cc1C | 190 | – | – | –
3.1 | – | 2.6 | – | S=C(Nc1ccccc1)Nc1ccc(NC2=NCCN2)cc1 | 91.1 | – | – | –
14.8 | – | 237 | – | COc1ccc(NC(=N)N)cc1OC | > 388 | – | – | –
1.6 | – | 4.8 | – | N=C(N)Nc1ccc(Nc2ccccc2)cc1 | 49.5 | – | – | –
5.7 | – | 2.4 | – | CCN(CC)c1ccc(NC(=N)N)cc1 | 78.1 | – | – | –
0.0115 | 44.1 | 0.0049 | 491 | c1cc2c(cc1NC1=NCCN1)Cc1cc(NC3=NCCN3)ccc1-2 | 83.4 | 17020 | – | 7252
5.2 | – | 9.4 | – | O=C(c1ccccc1)c1ccc(NC2=NCCN2)cc1 | 226 | – | – | –
3.8 | – | 15.9 | – | N=C(N)Nc1ccc(Cc2ccccc2)cc1 | 43.9 | – | – | –
> 26 | – | 311 | – | N=C(N)Nc1ccc(N)cc1 | 132 | – | – | –
0.0023 | – | 0.024 | – | N=C(N)Nc1ccc2c(c1)Cc1cc(NC(=N)N)ccc1-2 | 4.7 | 196 | – | 2043
0.059 | – | 0.048 | 171 | CC(C)(C)OC(=O)N1CCN(C(=O)OC(C)(C)C)C1=Nc1ccc(Nc2ccc(N=C3N(C(=O)OC(C)(C)C)CCN3C(=O)OC(C)(C)C)cc2)cc1 | 9.8 | – | – | 166
0.068 | 27.6 | 0.206 | – | N=C(N)Nc1ccc(C(=O)c2ccc(NC(=N)N)cc2)cc1 | 2.7 | 13 | – | 40
> 19 | – | 20.1 | – | CN(C)c1ccc(NC(=N)N)cc1 | > 358 | – | – | –
13.3 | – | 87.4 | – | N=C(N)Nc1ccc(C(=O)Nc2ccccc2)cc1 | > 309 | – | – | –
1.3 | – | 5.9 | – | CSc1ccc(NC(=N)N)cc1 | 240 | – | – | –
> 18 | – | 14.4 | – | N=C(N)Nc1ccc(C(=O)c2ccccc2)cc1 | 118 | – | – | –
1.2 | – | 1.9 | – | c1ccc(Sc2ccc(NC3=NCCN3)cc2)cc1 | 28.5 | – | – | –

IC50 (Plasmodium falciparum) [µM] | ΔTm [3] [°C] | IC50 [5] [µM] | IC50 (Ferriprotoporphyrin IX [6]) [µM] | Compound | IC50 (L6) [µM] | Ratio IC50 [1] | inhibition (Ferriprotoporphyrin IX [2]) [%] | Ratio IC50 [4]
– | 32.3 | – | – | N=C(N)c1ccc(OCCCCCOc2ccc(C(=N)N)cc2)cc1 | – | – | – | –
0.036 | 5.3 | 0.316 | – | CCOC(CNC(=N)Nc1ccc(Cc2ccc(NC(=N)NCC(OCC)OCC)cc2)cc1)OCC | > 175 | >553 | – | >4861
0.607 | 23 | 0.538 | 686 | Cl.N=C(N)Nc1ccc(NC(=S)Nc2ccc(NC(=N)N)cc2)cc1 | 15.5 | 29 | – | 26
3.4 | – | 45.4 | – | O=C(Nc1ccccc1)Nc1ccc(NC2=NCCN2)cc1 | > 219 | – | – | –
0.95 | – | 0.99 | – | N=C(N)Nc1ccc2c(c1)CCC2 | 73.7 | – | – | –
12 | – | 50.4 | – | c1cc(N2CCCCC2)ccc1NC1=NCCN1 | > 283 | – | – | –
4.1 | – | 32.9 | – | N=C(N)Nc1ccc(NC(=O)Nc2ccccc2)cc1 | > 234 | – | – | –
> 15 | – | 42.9 | – | O=C(Nc1ccccc1)c1ccc(NC2=NCCN2)cc1 | > 284 | – | – | –
0.018 | 29.6 | 0.022 | – | N=C(N)Nc1ccc(Nc2ccc(NC(=N)N)cc2)cc1 | 0.65 | 30 | 0 | 36
9 | – | 45.7 | – | CCc1ccc(NC(=N)N)cc1 | 310 | – | – | –
1.7 | – | 4.9 | – | c1ccc(Cc2ccc(NC3=NCCN3)cc2)cc1 | 73 | – | – | –
> 27 | – | 164 | – | Cc1ccc(NC(=N)N)cc1 | > 484 | – | – | –
7.9 | – | 18.8 | – | N=C(N)Nc1ccc(Oc2ccccc2)cc1 | 59.9 | – | – | –
5.7 | – | 5 | – | c1ccc(Oc2ccc(NC3=NCCN3)cc2)cc1 | 167 | – | – | –
0.046 | 22.1 | 0.196 | – | N=C(N)Nc1ccc(Oc2ccc(NC(=N)N)cc2)cc1 | 1.64 | 8 | 0 | 36
> 15 | – | 94.7 | – | O=C(Nc1ccc(NC2=NCCN2)cc1)c1ccccc1 | > 284 | – | – | –
10.4 | – | 122 | – | N=C(N)Nc1ccc(NC(=O)c2ccccc2)cc1 | > 309 | – | – | –
0.055 | – | 2.6 | – | CC(C)(C)OC(=O)N1CCN(C(=O)OC(C)(C)C)C1=Nc1ccc(S(=O)(=O)c2ccc(N=C3N(C(=O)OC(C)(C)C)CCN3C(=O)OC(C)(C)C)cc2)cc1 | 56.4 | – | 27 | 1025
5.6 | 12.1 | 32.4 | – | O=S(=O)(c1ccc(NC2=NCCN2)cc1)c1ccc(NC2=NCCN2)cc1 | > 196 | >6 | – | >35
0.035 | 20.1 | 0.102 | – | N=C(N)Nc1ccc(Sc2ccc(NC(=N)N)cc2)cc1 | 2.66 | 26 | 0 | 76
> 23 | – | 146 | – | N=C(N)Nc1ccc2c(c1)OCO2 | > 417 | – | – | –
7.9 | – | 48.6 | – | N=C(N)Nc1ccc(N2CCCCC2)cc1 | 232 | – | – | –
9 | – | 150 | – | N=C(N)Nc1ccc2c(c1)OCCO2 | > 391 | – | – | –

Compound | IC50 (Plasmodium falciparum) [µM] | ΔTm [3] [°C] | IC50 [5] [µM] | IC50 (Ferriprotoporphyrin IX [6]) [µM] | IC50 (L6) [µM] | Ratio IC50 [1] | inhibition (Ferriprotoporphyrin IX [2]) [%] | Ratio IC50 [4]
Nc1ccc(NC2=NCCN2)cc1 | 15 | – | – | – | > 423 | – | – | –
CSc1ccc(NC2=NCCN2)cc1 | 1.7 | – | 7.3 | – | 174 | – | – | –
CC(=O)c1ccc(NC2=NCCN2)cc1 | 5.7 | – | 54.6 | – | > 375 | – | – | –
c1ccc(NC2=NCCN2)cc1 | > 25 | – | 182 | – | > 455 | – | – | –
c1cc2c(cc1NC1=NCCN1)CCC2 | 5.3 | – | 9.2 | – | > 378 | – | – | –
CN(C)c1ccc(NC2=NCCN2)cc1 | > 18 | – | 46.6 | – | > 324 | – | – | –
c1cc2c(cc1NC1=NCCN1)OCO2 | > 20 | – | 93.5 | – | > 372 | – | – | –
Nc1nc(N)nc(Nc2ccc([As]3SCC(CO)S3)cc2)n1 (stereo unspecified) [MELARSOPROL] | 5.5 | – | – | – | – | – | – | –
COc1ccc(NC2=NCCN2)cc1OC | 14.8 | – | 84.2 | – | > 349 | – | – | –
Cc1ccc(NC2=NCCN2)cc1 | > 23 | – | 262 | – | > 425 | – | – | –
CCN(CC)c1ccc(NC2=NCCN2)cc1 | 15 | – | 40.1 | – | > 444 | – | – | –
Cc1ccc(NC2=NCCN2)cc1C | 17.1 | – | 49.8 | – | > 398 | – | – | –
c1cc2c(cc1NC1=NCCN1)OCCO2 | > 19 | – | 68.4 | – | > 351 | – | – | –
